Source: ChEMBL document CHEMBL4270599, “Synthesis of a 3'-C-ethynyl-β-d-ribofuranose purine nucleoside library: Discovery of C7-deazapurine analogs as potent antiproliferative nucleosides” (Eur J Med Chem, 2018)

Experiments:
DU-145 = assay: Growth inhibition of human DU145 cells assessed as cell growth at 10^-6 M incubated for 48 hrs by sulforhodamine B assay relative to control; assay type: functional; details: DU-145, 48 h, read-out: Activity
HOP-62 = assay: Growth inhibition of human HOP62 cells assessed as cell growth at 10^-6 M incubated for 48 hrs by sulforhodamine B assay relative to control; assay type: functional; details: HOP-62, 48 h, read-out: Activity
SNB-19 = assay: Growth inhibition of human SNB19 cells assessed as cell growth at 10^-8 M incubated for 48 hrs by sulforhodamine B assay relative to control; assay type: functional; details: SNB-19, 48 h, read-out: Activity
TK-10 = assay: Growth inhibition of human TK10 cells assessed as cell growth at 10^-5 M incubated for 48 hrs by sulforhodamine B assay relative to control; assay type: functional; details: TK-10, 48 h, read-out: Activity
MCF7 = assay: Growth inhibition of human MCF7 cells assessed as cell growth at 10^-7 M incubated for 48 hrs by sulforhodamine B assay relative to control; assay type: functional; details: MCF7, 48 h, read-out: Activity
MDA-MB-231 = assay: Cytotoxicity against human MDA-MB-231 cells after 48 hrs by SRB assay; assay type: functional; details: MDA-MB-231, 48 h
SK-MEL-5 = assay: Growth inhibition of human SK-MEL-5 cells assessed as cell growth at 10^-6 M incubated for 48 hrs by sulforhodamine B assay relative to control; assay type: functional; details: SK-MEL-5, 48 h, read-out: Activity
SK-MEL-28 [1] = assay: Cytotoxicity against human SK-MEL-28 cells after 48 hrs by SRB assay; assay type: functional; details: SK-MEL-28, 48 h
KM12 [2] = assay: Growth inhibition of human KM12 cells assessed as cell growth at 10^-6 M incubated for 48 hrs by sulforhodamine B assay relative to control; assay type: functional; details: KM12, 48 h, read-out: Activity
HCT-15 = assay: Growth inhibition of human HCT15 cells assessed as cell growth at 10^-7 M incubated for 48 hrs by sulforhodamine B assay relative to control; assay type: functional; details: HCT-15, 48 h, read-out: Activity
KM12 [3] = assay: Growth inhibition of human KM12 cells assessed as cell growth at 10^-4 M incubated for 48 hrs by sulforhodamine B assay relative to control; assay type: functional; details: KM12, 48 h, read-out: Activity
786-0 = assay: Growth inhibition of human 786-0 cells assessed as cell growth at 10^-7 M incubated for 48 hrs by sulforhodamine B assay relative to control; assay type: functional; details: 786-0, 48 h, read-out: Activity
OVCAR-5 [4] = assay: Growth inhibition of human OVCAR5 cells assessed as cell growth at 10^-5 M incubated for 48 hrs by sulforhodamine B assay relative to control; assay type: functional; details: OVCAR-5, 48 h, read-out: Activity
SF-539 [5] = assay: Cytotoxicity against human SF539 cells after 48 hrs by SRB assay; assay type: functional; details: SF-539, 48 h
HOP-92 = assay: Cytotoxicity against human HOP92 cells after 48 hrs by SRB assay; assay type: functional; details: HOP-92, 48 h
SW-620 = assay: Growth inhibition of human SW620 cells assessed as cell growth at 10^-4 M incubated for 48 hrs by sulforhodamine B assay relative to control; assay type: functional; details: SW-620, 48 h, read-out: Activity
RXF 393 = assay: Growth inhibition of human RXF393 cells assessed as cell growth at 10^-6 M incubated for 48 hrs by sulforhodamine B assay relative to control; assay type: functional; details: RXF 393, 48 h, read-out: Activity
UACC-62 [6] = assay: Cytotoxicity against human UACC62 cells after 48 hrs by SRB assay; assay type: functional; details: UACC-62, 48 h
SR = assay: Growth inhibition of human SR cells assessed as cell growth at 10^-4 M incubated for 48 hrs by sulforhodamine B assay relative to control; assay type: functional; details: read-out: Activity
A498 = assay: Growth inhibition of human A498 cells assessed as cell growth at 10^-6 M incubated for 48 hrs by sulforhodamine B assay relative to control; assay type: functional; details: A498, 48 h, read-out: Activity
SF-539 [7] = assay: Growth inhibition of human SF539 cells assessed as cell growth at 10^-8 M incubated for 48 hrs by sulforhodamine B assay relative to control; assay type: functional; details: SF-539, 48 h, read-out: Activity
MDA-MB-435 [8] = assay: Growth inhibition of human MDA-MB-435 cells assessed as cell growth at 10^-8 M incubated for 48 hrs by sulforhodamine B assay relative to control; assay type: functional; details: MDA-MB-435, 48 h, read-out: Activity
UACC-257 = assay: Growth inhibition of human UACC257 cells assessed as cell growth at 10^-8 M incubated for 48 hrs by sulforhodamine B assay relative to control; assay type: functional; details: UACC-257, 48 h, read-out: Activity
MDA-MB-435 [9] = assay: Growth inhibition of human MDA-MB-435 cells assessed as cell growth at 10^-6 M incubated for 48 hrs by sulforhodamine B assay relative to control; assay type: functional; details: MDA-MB-435, 48 h, read-out: Activity
OVCAR-3 = assay: Cytotoxicity against human OVCAR3 cells after 48 hrs by SRB assay; assay type: functional; details: OVCAR-3, 48 h
UACC-62 [10] = assay: Growth inhibition of human UACC62 cells assessed as cell growth at 10^-8 M incubated for 48 hrs by sulforhodamine B assay relative to control; assay type: functional; details: UACC-62, 48 h, read-out: Activity
SK-MEL-28 [11] = assay: Growth inhibition of human SK-MEL-28 cells assessed as cell growth at 10^-5 M incubated for 48 hrs by sulforhodamine B assay relative to control; assay type: functional; details: SK-MEL-28, 48 h, read-out: Activity
OVCAR-5 [12] = assay: Growth inhibition of human OVCAR5 cells assessed as cell growth at 10^-6 M incubated for 48 hrs by sulforhodamine B assay relative to control; assay type: functional; details: OVCAR-5, 48 h, read-out: Activity
HUVEC = assay: Antiproliferative activity against HUVEC cells after 4 days by Coulter counter method; assay type: cell-based; details: Homo sapiens, 96 h
How it was run: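 Primary HUVEC, primary HMVEC-d and the HMEC-1 line seeded at 20,000 cells/well in gelatin-coated plates in EC growth medium (EGM2). After overnight incubation, 5-fold compound dilutions added. Cells proliferated four days with compound, then trypsinized and counted by Coulter counter to derive IC₅₀.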

NCI-H322M = assay: Growth inhibition of human NCI-H322M cells assessed as cell growth at 10^-7 M incubated for 48 hrs by sulforhodamine B assay relative to control; assay type: functional; details: read-out: Activity
MOLT-4 = assay: Growth inhibition of human MOLT4 cells assessed as cell growth at 10^-5 M incubated for 48 hrs by sulforhodamine B assay relative to control; assay type: functional; details: MOLT-4, 48 h, read-out: Activity
[13] = read-out: LC50 (the source's name)
[14] = read-out: pLC50 (the source's name) (converted)

Q: With `C#C[C@@]1(O)[C@@H](CO)O[C@@H](n2cc(F)c3c(N)ncnc32)[C@@H]1O` as the molecule, how does the growth at 1 µM (DU-145) read?
A: 16%

Q: And the growth at 1 µM (HOP-62)?
A: 33%

Q: What about the growth at 0.01 µM (SNB-19) of the same molecule?
A: 93%

Q: And the growth at 10 µM (TK-10)?
A: -9%

Q: What about the growth at 0.1 µM (MCF7) of the same molecule?
A: 51%

Q: What about the CC50 (MDA-MB-231; [13]) of the same molecule?
A: > 100000 nM

Q: And the TGI (MDA-MB-231; read-out: TGI)?
A: 2980 nM

Q: What about the GI50 (MDA-MB-231; read-out: pGI50 (converted)) of the same molecule?
A: 380 nM

Q: And the TGI (MDA-MB-231; read-out: pTGI (converted))?
A: 2950 nM

Q: What about the growth at 1 µM (SK-MEL-5) of the same molecule?
A: 13%

Q: And the TGI (SK-MEL-28 [1]; read-out: TGI)?
A: > 100000 nM

Q: What about the GI50 (SK-MEL-28 [1]; read-out: pGI50 (converted)) of the same molecule?
A: 4270 nM

Q: What about the CC50 (SK-MEL-28 [1]; [14]) of the same molecule?
A: > 100000 nM

Q: And the TGI (SK-MEL-28 [1]; read-out: pTGI (converted))?
A: > 100000 nM

Q: And the growth at 1 µM (KM12 [2])?
A: 35%

Q: What about the growth at 0.1 µM (HCT-15) of the same molecule?
A: 79%

Q: And the growth at 100 µM (KM12 [3])?
A: -10%

Q: What about the growth at 0.1 µM (786-0) of the same molecule?
A: 87%

Q: What about the growth at 10 µM (OVCAR-5 [4]) of the same molecule?
A: 5%

Q: And the CC50 (SF-539 [5]; [13])?
A: > 100000 nM

Q: And the TGI (SF-539 [5]; read-out: TGI)?
A: 5290 nM

Q: And the GI50 (SF-539 [5]; read-out: pGI50 (converted))?
A: 1320 nM

Q: And the TGI (SF-539 [5]; read-out: pTGI (converted))?
A: 5250 nM

Q: What about the CC50 (HOP-92; [13]) of the same molecule?
A: > 100000 nM

Q: And the GI50 (HOP-92; read-out: pGI50 (converted))?
A: 38 nM

Q: What about the growth at 100 µM (SW-620) of the same molecule?
A: -23%

Q: And the growth at 1 µM (RXF 393)?
A: 42%

Q: What about the TGI (UACC-62 [6]; read-out: TGI) of the same molecule?
A: 1470 nM

Q: And the GI50 (UACC-62 [6]; read-out: pGI50 (converted))?
A: 331 nM

Q: What about the CC50 (UACC-62 [6]; [14]) of the same molecule?
A: 7240 nM

Q: What about the TGI (UACC-62 [6]; read-out: pTGI (converted)) of the same molecule?
A: 1480 nM

Q: What about the growth at 100 µM (SR) of the same molecule?
A: 3%

Q: And the growth at 1 µM (A498)?
A: 43%

Q: What about the growth at 0.01 µM (SF-539 [7]) of the same molecule?
A: 104%

Q: What about the growth at 0.01 µM (MDA-MB-435 [8]) of the same molecule?
A: 98%

Q: What about the growth at 0.01 µM (UACC-257) of the same molecule?
A: 91%

Q: What about the growth at 1 µM (MDA-MB-435 [9]) of the same molecule?
A: 28%

Q: What about the CC50 (OVCAR-3; [13]) of the same molecule?
A: > 100000 nM

Q: What about the TGI (OVCAR-3; read-out: TGI) of the same molecule?
A: > 100000 nM

Q: What about the GI50 (OVCAR-3; read-out: pGI50 (converted)) of the same molecule?
A: 1120 nM

Q: What about the TGI (OVCAR-3; read-out: pTGI (converted)) of the same molecule?
A: > 100000 nM

Q: What about the growth at 0.01 µM (UACC-62 [10]) of the same molecule?
A: 94%

Q: And the growth at 10 µM (SK-MEL-28 [11])?
A: 37%

Q: What about the growth at 1 µM (OVCAR-5 [12]) of the same molecule?
A: 65%

Q: And the IC50 (HUVEC)?
A: 67 nM

Q: What about the growth at 0.1 µM (NCI-H322M) of the same molecule?
A: 94%

Q: And the growth at 10 µM (MOLT-4)?
A: 2%
